Sampled rows, rich in hits. Any-hit rate of the full collection: about 2%.
dFosB activator = enhances mouse delta FosB homodimer DNA binding; activation, % at 25 µM; purified delta FosB, TAMRA-CDK5 oligo fluorescence polarization; percent of positive-control signal above neutral wells; P13346; actives 0.99% (n = 340,000);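 active = mean activation above about 17%, with every replicate also reaching it, limit read from the data, passing the limit was not always enough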
CAL PDZ FP-1 = blocks peptide binding to the human CAL PDZ domain. purified CAL PDZ, TMR-peptide fluorescence polarization, 1 h. AID 602252. inhibition, % at 24.9 µM. Q9HD26. actives 0.92% (n = 300,000);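 active = mean inhibition of at least 30% with at least half of replicates also reaching 30%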;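 also: 0% = DMSO neutral control and 100% = excess unlabeled competitor peptide PRC23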
Statin myotox sup = suppressors of simvastatin-induced myotoxicity in C2C12 myotubes; ATP luminescence, 48 h; scaled: DMSO 0, geranylgeraniol control 100; rescue of ATP level, % at 7.49 µM; actives 0.78% (n = 330,000); AID 602340;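 active = mean ATP rescue above about 67%, or every replicate alone reaching that limit, limit read from the data, passing the limit was not always enough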;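 also: myotubes were challenged with 10 µM simvastatin during compound exposure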
S100A4 MyoIIA = S100A4-myosin IIA interaction inhibition; P26447; S100A4/TAMRA-MyoIIA peptide fluorescence polarization; inhibition, % at 10.7 µM; actives 0.14% (n = 360,000); AID 652163;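 active = mean inhibition of at least 70% across replicates, with every replicate also reaching that level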
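assay system = human S100A4 monomer with TAMRA-labelled myosin IIA peptide | also added = labelled myosin peptide probe, 5 nM | incubation = 5 min between mix addition and reading | control set = DMSO and TFP controls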
CDK5 inh = inhibitors of human CDK5/p35 kinase | inhibition, % at 10 µM | Recombinant CDK5/p35, ADP-Glo luminescence, 60 min | actives 0.01% (n = 330,000);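 active = highest replicate inhibition of at least 50% and at least 75% of replicates reaching 50%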;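 also: plate controls were DMSO neutral control for no effect and GW8510 at 10 µM for full effect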
Target sequence (Q00535 whole entry, looked up): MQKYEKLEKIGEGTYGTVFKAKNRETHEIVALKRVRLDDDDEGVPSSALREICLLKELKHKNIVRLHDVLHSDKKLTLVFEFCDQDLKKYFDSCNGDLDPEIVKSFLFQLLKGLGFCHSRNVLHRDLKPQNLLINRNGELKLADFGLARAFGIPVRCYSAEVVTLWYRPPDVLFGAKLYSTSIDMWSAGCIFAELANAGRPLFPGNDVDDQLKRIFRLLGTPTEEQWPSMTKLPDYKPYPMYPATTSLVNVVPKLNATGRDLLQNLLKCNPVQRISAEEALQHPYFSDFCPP
Target sequence (Q15078 whole entry, looked up): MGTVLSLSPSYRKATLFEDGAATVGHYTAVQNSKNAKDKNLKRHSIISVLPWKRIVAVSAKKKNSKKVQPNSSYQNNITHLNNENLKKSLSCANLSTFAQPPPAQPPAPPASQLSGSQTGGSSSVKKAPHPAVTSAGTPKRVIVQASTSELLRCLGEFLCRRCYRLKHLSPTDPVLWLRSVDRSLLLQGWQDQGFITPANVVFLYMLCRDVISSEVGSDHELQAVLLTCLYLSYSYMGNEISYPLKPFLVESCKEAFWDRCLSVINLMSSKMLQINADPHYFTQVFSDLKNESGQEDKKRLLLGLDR
CAL PDZ FP-2 = human CAL PDZ-peptide interaction inhibition. inhibition, % at 20 µM. purified CAL PDZ, TMR-peptide fluorescence polarization, 1 h. Q9HD26. actives 0.02% (n = 330,000);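 active = highest replicate inhibition of at least 40%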;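 also: plate controls were DMSO neutral control wells for no effect and unlabeled competitor peptide control wells for full effect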
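Test system: tagged CAL PDZ domain / Buffer or medium: sodium phosphate/NaCl buffer pH 7.4 with TCEP, IgG, Thesit / Reagent: TMR-labelled reporter peptide T*-PRC34 bound in PDZ groove / Compound dosing: single point, 20 µM / Schedule: 1 h incubation at room temperature before polarization reading / Technique: fluorescence polarization (mP) / Benchmarks: unlabelled peptide, DMSO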
The depositor's hits bear a star; . = no result shown; + = active, no number.

SMILES | dFosB activator | CAL PDZ FP-1 | Statin myotox sup | S100A4 MyoIIA | CDK5 inh | CAL PDZ FP-2
CCOc1ccc(-c2nc(CSCC(=O)NC3CC3)c(C)o2)cc1 | -5 | 8 | 6 | . | 1 | -1
COc1ccc(-n2nnnc2SCC(=O)N2CCCc3ccccc32)cc1OC | 2 | . | 128* | . | -1 | -1
COc1ccccc1C(=O)NCCC(=O)NCC1CCCCC1 | -1 | 79* | 0 | -2 | 0 | 5
O=C1Nc2ccc(Br)cc2C1(O)c1ccccc1 (stereo unspecified) | -9 | . | 1 | 0 | -1 | 0
C[C@H]1CN([C@@H](C)CO)C(=O)c2cc(NC(=O)Cc3cn(C)c4ccccc34)ccc2O[C@@H]1CN(C)Cc1ccc(C(F)(F)F)cc1 | . | . | 83* | 20 | . | .
COc1ccc(S(=O)(=O)Nc2ccc3c(c2)CC(=O)N([C@H](C)CO)C[C@@H](C)[C@H](CN(C)Cc2ccccc2)O3)cc1 | . | . | 72* | 4 | . | .
CCNc1ccc2noc3c2c1C(=O)c1ccccc1-3 | -322 | 18 | . | . | 0 | 44*
CC(=O)COC(=O)C1CC(=O)N(c2ccc(C)c(C)c2)C1 (stereo unspecified) | -2 | 0 | . | 0 | -1 | -2
CCN(CC)CCNC(=O)c1c(C)n(-c2ccccc2)c2cc(Br)c(OC)cc12 | 26* | -10 | . | . | 0 | -5
COCc1nnc(NS(=O)(=O)c2c(C)cc(C)cc2C)s1 | -1 | 35* | 0 | . | -5 | .
O=C1C[C@@H]2c3c(cccc3CN1Cc1ccccc1Cl)C[C@@H](O)[C@H]2O | 0 | -1 | 20 | -4 | 3 | -1
Cc1ccc(NC(=O)CCc2c(C)nn(-c3ccc(N4CCOCC4)nn3)c2C)cc1C | -6 | -7 | 6 | 2 | -6 | -5
CC(C)CCN1CCC(n2nccc2NC(=O)c2ccc3c(c2)OCO3)CC1 | -15 | -4 | 27 | -8 | 0 | 0
CCOC(=O)[C@]12CCCC=C1N(Cc1ccc3c(c1)OCO3)C(=O)[C@H](CC(=O)NCCCCc1ccccc1)C2 | . | . | . | 3 | . | .
COc1cc(/C=N/NC(=O)c2cc(-c3ccccc3)nc3ccccc23)ccc1O | -9 | -5 | -5 | 5 | -5 | 1
O=C(Nc1ccc(S(=O)(=O)NC2=NCCCCC2)cc1)c1ccc(Cl)c([N+](=O)[O-])c1 | -9 | 6 | -1 | -1 | -1 | 0
COc1ccc(S(=O)(=O)Nc2ccc3c(c2)C(=O)N([C@@H](C)CO)C[C@@H](C)[C@H](CN(C)C(=O)Nc2c(C)noc2C)OCCCC[C@H](C)O3)cc1 | . | . | 89* | -6 | . | .
COC(=O)c1sccc1NC(=O)c1c(Cl)cccc1Cl | 2 | -3 | -1 | 1 | 0 | .
Cc1nnc(SCC(=O)c2ccc([N+](=O)[O-])cc2)s1 | 0 | . | . | -3 | 0 | 0
C[C@H](CO)N1C[C@H](C)[C@H](CN(C)C)Oc2cc(C3=CCCC3)ccc2S1(=O)=O | . | . | 4 | 98* | . | .
COC(=O)NC(=S)Nc1ccc(Oc2ccc(Cl)cc2)c(Cl)c1 | -2 | 0 | -19 | 8 | -2 | 1
CNC(=O)Cn1ncc2c(C)n(Cc3ccc(C)cc3)c(C)c2c1=O | 8 | -3 | 120* | . | 2 | 0
CCCN(CCC)CC(C)(C)NS(=O)(=O)c1ccc(Cl)cc1 | -8 | 70* | 11 | -1 | 0 | -1
O=c1c2c3c(sc2nc2n1CCCS2)CCCC3 | -5 | 0 | 114* | . | 1 | -1
Cn1c(=Nc2ccc(N3CCOCC3)cc2)ccc2ccccc21 | -4 | 0 | . | . | 0 | .
SMILES | dFosB activator | CAL PDZ FP-1 | Statin myotox sup | S100A4 MyoIIA | CDK5 inh | CAL PDZ FP-2
C/C(=N\OC(=O)c1cccc(C(F)(F)F)c1)c1sc(-c2ccccc2)nc1C | 1 | 52* | -9 | . | -1 | -1
CC(C)Nc1nc(Cl)nc(NCCOc2ccccc2)n1 | -12 | 1 | . | -4 | -1 | -3
COC(=O)c1ccccc1NC(=O)CCCn1nc(C)c2c(C)n(-c3ccccc3)nc2c1=O | -2 | . | -19 | -1 | -1 | 0
CC(C)n1c(O)c(N=NC(=O)c2ccccc2NS(=O)(=O)c2cccs2)c2ccccc21 | 30* | 3 | . | . | 2 | 0
C[C@@H]1CN([C@@H](C)CO)C(=O)c2cccc(NC(=O)C3CCOCC3)c2O[C@@H]1CN(C)Cc1ccc(C(=O)Nc2ccccc2N)cc1 | . | . | . | 79* | . | .
O=C(C[C@H]1C[C@@H]2c3cc(NC(=O)NC4CCCC4)ccc3O[C@@H]2[C@H](CO)O1)NCc1ccc(-c2ccccc2)cc1 | . | . | -22 | -12 | . | .
Cc1ccc2cc3c(N)c4c(C)ccc(C)c4nc3nc2c1 | 29* | -2 | 4 | 14 | 0 | -2
CC1CCCN(C(=O)c2sc3cc([N+](=O)[O-])ccc3c2Cl)C1 (stereo unspecified) | -8 | -9 | 66* | . | -1 | 0
Nc1ccc(N(c2ccccc2)c2ccc(N)cc2)cc1 | 23* | 16 | -19 | . | 0 | -1
CCNC(=O)Nc1ccc2c(c1)C(=O)N(C)[C@H]1CC[C@H](CC(=O)NCCN3CCCC3)O[C@H]1CO2 | . | . | 10 | . | . | .
C[C@@H]1CN([C@@H](C)CO)C(=O)c2cc(NC(=O)Nc3ccc4c(c3)OCO4)ccc2O[C@@H](C)CCCCO[C@H]1CN(C)C(=O)Nc1cccc2ccccc12 | . | . | 8 | -4 | . | .
Cc1cc(OCC(=O)N(Cc2ccco2)c2c(N)n(Cc3ccccc3)c(=O)[nH]c2=O)ccc1Cl | 8 | 74* | -42 | 3 | -2 | 0
Nc1nn(S(=O)(=O)c2cccc3nsnc23)cc1-c1ccc(Br)cc1 | -4 | 7 | 95* | . | 1 | -1
CCCC1CC(CCc2ccccc2)OS(=O)(=O)N1 (stereo unspecified) | 3 | -2 | 95* | -7 | 0 | 0
Cc1nc2cc(C(=O)NCCN3CCOCC3)ccc2n1-c1ccc(F)cc1F | -3 | -3 | 98* | . | 0 | 0
Cc1c(N(C)S(=O)(=O)c2ccc(Cl)c(C(=O)NCC(C)(C)N3CCOCC3)c2)c(=O)n(-c2ccccc2)n1C | -5 | 35* | 0 | -12 | 1 | -1
CCCC(=O)Nc1ccc2c(c1)OC[C@H](C)N(CCC(F)(F)F)C[C@H](C)[C@@H](OC)CN(C)C2=O | . | . | . | 131* | . | .
COc1ccc(N2C(=O)CCC(C(=O)NCCN3CCOCC3)C2c2ccc(OC)c(OC)c2)cc1 (stereo unspecified) | 4 | -2 | . | . | 0 | .
CC(C)(C)c1ccc(C(=O)NCC(=O)OCC(=O)NC(=O)NC2CCCC2)cc1 | -15 | -2 | 2 | -1 | -3 | -1
CN(c1ccccc1)S(=O)(=O)c1ccc(C(=O)NCc2ccco2)cc1 | -2 | 6 | 7 | -3 | -2 | 0
N#CC(CCc1ccc([N+](=O)[O-])cc1)(CCc1ccc([N+](=O)[O-])cc1)C(N)=O | -2 | 43* | -8 | 10 | -3 | -2
COc1ccc(CCNC2CCN(C)CC2)cc1OC | -6 | 1 | 112* | . | 1 | .
O=C(CN1CCc2ccccc21)NN1CC(=O)N(c2ccc(Cl)cc2)CC1=O | -6 | -4 | . | -5 | 2 | 0
O=C(OC1CCN(c2ncc(C(F)(F)F)cc2Cl)CC1)c1ccc(Cl)cc1 | 1 | -4 | 5 | . | -2 | 0
COC(=O)c1cn(CC(=O)N2C(C)CCCC2C)c2ccccc12 (stereo unspecified) | -12 | -3 | 105* | . | 2 | 0
CCC(=O)Nc1cc(C(F)(F)F)ccc1N1CCOCC1 | -12 | 2 | -7 | . | -1 | .
COCc1cc(Sc2ccc(Cl)cc2)nc(-c2ccccc2)n1 | -6 | . | -15 | . | 0 | -1

Screens as filed in PubChem BioAssay.
